Test results as given in ChEMBL document CHEMBL1938246, “Eudesmane-type sesquiterpene lactones inhibit multiple steps in the NF-κB signaling pathway induced by inflammatory cytokines” (Bioorg Med Chem Lett, 2012).
The source made the active and inactive calls. No cut-off for these calls is given here.

How the values were obtained:
[1] = tested on: A549; assay: Cytotoxicity against human A549 cells after 24 hrs by MTT assay; type: cell-based; settings: a549, 24 h
Outline: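 A549 cells exposed to serial dilutions of compound for 24 h. Viability (%) by MTT assay on triplicate cultures. IC50 (µM) is the mean of four independent experiments.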

[2] = tested on: A549; assay: (§1) Inhibition of NFkappaB-mediated ICAM1 expression in IL1alpha-stimulated human A549 cells treated 1 hr before IL1alpha challenge measured after 6 hrs by ELISA; type: cell-based
Outline: (§2)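 A549 cells preincubated 1 h with serial dilutions of compound, then stimulated with IL-1α (0.25 ng/mL) or TNF-α (2.5 ng/mL) for 6 h with compound still present. Cell-surface ICAM-1 (%) by cell ELISA on triplicate cultures. IC50 (µM) is the mean of at least three independent experiments.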

[3] = as §1; type: cell-based; outline: as §2
[4] = tested on: A549; assay: (§3) Inhibition of NFkappaB-mediated ICAM1 expression in TNFalpha-stimulated human A549 cells treated 1 hr before TNFalpha challenge measured after 6 hrs by ELISA; type: cell-based; outline: as §2
[5] = as §3; type: cell-based; outline: as §2
[6] = tested on: A549; assay: Inhibition of NFkappaB-mediated ICAM1 protein expression in IL1alpha-stimulated human A549 cells preincubated for 1 hr prior IL1alpha challenge measured after 6 hrs by Western blot analysis; type: cell-based
[7] = biological target: T1, NF-kappa-B inhibitor alpha (Homo sapiens) (UniProt P25963); assay: Inhibition of TNF-alpha-induced IkappaBalpha phosphorylation in human A549 cells at 100 uM incubated for 1 hr prior TNFalpha challenge measured after 15 mins by Western blot analysis in the presence of proteasome inhibitor MG-132; type: cell-based
T1 sequence (whole entry): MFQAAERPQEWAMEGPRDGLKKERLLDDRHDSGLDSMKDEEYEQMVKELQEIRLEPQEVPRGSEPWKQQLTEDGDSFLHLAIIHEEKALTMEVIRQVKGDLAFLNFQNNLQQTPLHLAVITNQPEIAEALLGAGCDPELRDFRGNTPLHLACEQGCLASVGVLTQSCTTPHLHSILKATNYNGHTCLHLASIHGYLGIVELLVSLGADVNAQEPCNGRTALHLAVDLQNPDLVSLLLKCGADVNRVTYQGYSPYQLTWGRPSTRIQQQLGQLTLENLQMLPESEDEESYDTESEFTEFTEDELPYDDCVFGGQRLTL
Outline: (§4)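 A549 cells preincubated 1 h with or without the proteasome inhibitor MG-132 (20 µM) or with compound at various concentrations. Then stimulated 15 min with IL-1α (0.25 ng/mL) or TNF-α (2.5 ng/mL), or left unstimulated, with compound present. IκBα phosphorylation then examined.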

[8] = tested on: A549; assay: Inhibition of TNF-alpha-induced IkappaBalpha degradation in human A549 cells at 100 uM incubated for 1 hr prior TNFalpha challenge measured after 15 mins by Western blot analysis; type: functional, cell-based
Outline: (§5)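 A549 cells preincubated 1 h with compound at the stated concentrations, then given IL-1α (0.25 ng/mL) or TNF-α (2.5 ng/mL). IκBα degradation then monitored.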

[9] = tested on: A549; assay: Inhibition of NF-kappaB p50 nuclear translocation in TNFalpha-stimulated human A549 cells at 30 to 100 uM incubated for 1 hr prior TNFalpha challenge measured after 30 mins by Western blot analysis; type: cell-based
Outline: (§6)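 A549 cells pretreated 1 h with compound at the stated concentrations, then stimulated 30 min with IL-1α (0.25 ng/mL) or TNF-α. p65 and p50 subunits then assessed for movement from cytoplasm to nucleus.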

[10] = Selectivity ratio of IC50 for human A549 cells to IC50 for NFkappaB-mediated ICAM1 expression in human A549 cells; type: ADME, cell-based; settings: read-out: Ratio IC50
[11] = tested on: A549; assay: Inhibition of NFkappaB-mediated ICAM1 protein expression in TNFalpha-stimulated human A549 cells preincubated for 1 hr prior TNFalpha challenge measured after 6 hrs by Western blot analysis; type: cell-based
[12] = biological target: Transcription factor p65 (Homo sapiens) (UniProt Q04206); assay: Inhibition of NF-kappaB p65 nuclear translocation in TNFalpha-stimulated human A549 cells at 30 to 100 uM incubated for 1 hr prior TNFalpha challenge measured after 30 mins by Western blot analysis; type: cell-based; outline: as §6
Sequence of Transcription factor p65 (Homo sapiens) (Q04206 whole entry): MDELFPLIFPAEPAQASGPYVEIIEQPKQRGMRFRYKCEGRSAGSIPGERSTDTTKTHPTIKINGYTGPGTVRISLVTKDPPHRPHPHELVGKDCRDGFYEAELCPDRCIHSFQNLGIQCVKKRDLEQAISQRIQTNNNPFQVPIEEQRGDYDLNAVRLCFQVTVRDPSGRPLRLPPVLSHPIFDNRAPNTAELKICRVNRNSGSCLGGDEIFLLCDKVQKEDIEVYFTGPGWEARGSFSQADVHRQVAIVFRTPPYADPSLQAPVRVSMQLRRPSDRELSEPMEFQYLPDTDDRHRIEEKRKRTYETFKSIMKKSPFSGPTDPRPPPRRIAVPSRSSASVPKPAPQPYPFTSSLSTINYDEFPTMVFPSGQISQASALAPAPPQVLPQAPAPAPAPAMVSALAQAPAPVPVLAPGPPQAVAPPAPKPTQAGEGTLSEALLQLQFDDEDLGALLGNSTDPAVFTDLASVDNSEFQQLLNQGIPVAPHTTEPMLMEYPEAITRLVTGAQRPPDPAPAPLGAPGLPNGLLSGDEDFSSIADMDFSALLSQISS

[13] = tested on: A549; assay: Inhibition of IL1alpha-induced IkappaBalpha degradation in human A549 cells at 100 uM incubated for 1 hr prior IL1alpha challenge measured after 15 mins by Western blot analysis; type: functional, cell-based; outline: as §5
[14] = biological target: T1, NF-kappa-B inhibitor alpha (Homo sapiens); assay: Inhibition of IL1alpha-induced IkappaBalpha phosphorylation in human A549 cells at 100 uM incubated for 1 hr prior IL1alpha challenge measured after 15 mins by Western blot analysis in the presence of proteasome inhibitor MG-132; type: cell-based; outline: as §4
[15] = tested on: A549; assay: Inhibition of NF-kappaB p50 nuclear translocation in IL1alpha-stimulated human A549 cells at 30 to 100 uM incubated for 1 hr prior IL1alpha challenge measured after 30 mins by Western blot analysis; type: cell-based; outline: as §6
[16] = biological target: Transcription factor p65 (Homo sapiens) (UniProt Q04206); assay: Inhibition of NF-kappaB p65 nuclear translocation in IL1alpha-stimulated human A549 cells at 30 to 100 uM incubated for 1 hr prior IL1alpha challenge measured after 30 mins by Western blot analysis; type: cell-based; outline: as §6
[17] = biological target: Transcription factor p65 (Homo sapiens) (UniProt Q04206); assay: Inhibition of NF-kappaB p65 nuclear translocation in TNFalpha-stimulated human A549 cells at 100 uM incubated for 1 hr prior TNFalpha challenge measured after 30 mins by Western blot analysis; type: cell-based; outline: as §6
[18] = tested on: A549; assay: Inhibition of NF-kappaB p50 nuclear translocation in IL1alpha-stimulated human A549 cells at 100 uM incubated for 1 hr prior IL1alpha challenge measured after 30 mins by Western blot analysis; type: cell-based; outline: as §6
[19] = biological target: Transcription factor p65 (Homo sapiens) (UniProt Q04206); assay: Inhibition of NF-kappaB p65 nuclear translocation in IL1alpha-stimulated human A549 cells at 100 uM incubated for 1 hr prior IL1alpha challenge measured after 30 mins by Western blot analysis; type: cell-based; outline: as §6
[20] = tested on: A549; assay: Inhibition of NF-kappaB p50 nuclear translocation in TNFalpha-stimulated human A549 cells at 100 uM incubated for 1 hr prior TNFalpha challenge measured after 30 mins by Western blot analysis; type: cell-based; outline: as §6
[21] = tested on: A549; assay: Cytotoxicity against human A549 cells at 100 to 320 uM after 24 hrs by MTT assay; type: cell-based; settings: a549, 24 h
[22] = tested on: A549; assay: Cytotoxicity against human A549 cells at 100 uM up to 7 hrs by MTT assay; type: cell-based; settings: a549, 7 h
[23] = biological target: T1, NF-kappa-B inhibitor alpha (Homo sapiens); assay: Inhibition of TNF-alpha-induced IkappaBalpha phosphorylation in human A549 cells at 10 to 100 uM incubated for 1 hr prior to TNFalpha challenge measured after 15 mins by Western blot analysis in the presence of proteasome inhibitor MG-132; type: cell-based; outline: as §4
[24] = biological target: T1, NF-kappa-B inhibitor alpha (Homo sapiens); assay: Inhibition of IL1alpha-induced IkappaBalpha phosphorylation in human A549 cells at 10 to 100 uM incubated for 1 hr prior to IL1alpha challenge measured after 15 mins by Western blot analysis in the presence of proteasome inhibitor MG-132; type: cell-based; outline: as §4
[25] = tested on: A549; assay: Cytotoxicity against human A549 cells at 100 uM up to 7 hrs by crystal violet staining; type: cell-based; settings: a549, 7 h

C[C@H]1[C@@H]2[C@H]3OC(=O)[C@@H](C)[C@@H]3CC[C@@]2(C)C=C[C@@H]1O
IC50 [1]: > 320 µM
inhibition [2]: inactive
IC50 [3]: > 320 µM
inhibition [4]: inactive
IC50 [5]: > 320 µM

C=C1C(=O)O[C@@H]2[C@H]3[C@H](C)[C@@H](O)C=C[C@]3(C)CC[C@@H]12
inhibition [6]: Dose-dependent effect
IC50 [1]: 140 µM
inhibition [7]: inactive
inhibition [8]: inactive
inhibition [9]: Active
selectivity ratio [10]: 10
inhibition [11]: Dose-dependent effect
inhibition [12]: Active
inhibition [13]: inactive
inhibition [14]: inactive
inhibition [2]: Dose-dependent effect
IC50 [3]: 23 µM
inhibition [15]: Active
inhibition [16]: Active
inhibition [4]: Dose-dependent effect
IC50 [5]: 6.1 µM

C=C1C(=O)O[C@@H]2[C@H]3[C@H](C)C(=O)C=C[C@]3(C)CC[C@@H]12
inhibition [6]: Dose-dependent effect
IC50 [1]: 120 µM
inhibition [7]: Active
inhibition [8]: Active
inhibition [9]: Active
selectivity ratio [10]: 10
inhibition [11]: Dose-dependent effect
inhibition [12]: Active
inhibition [13]: Active
inhibition [14]: Active
inhibition [2]: Dose-dependent effect
IC50 [3]: 10 µM
inhibition [15]: Active
inhibition [16]: Active
inhibition [4]: Dose-dependent effect
IC50 [5]: 4.3 µM

C[C@@H]1C(=O)O[C@H]2[C@H]1CC[C@@]1(C)C=CC(=O)[C@@H](C)[C@H]21
inhibition [17]: Active
inhibition [6]: Dose-dependent effect
inhibition [18]: Active
IC50 [1]: > 320 µM
inhibition [19]: Active
inhibition [11]: Dose-dependent effect
inhibition [2]: Dose-dependent effect
IC50 [3]: 52 µM
inhibition [20]: Active
Activity [21]: Toxic
inhibition [4]: Dose-dependent effect
IC50 [5]: 34 µM

C=C1C(=O)O[C@@H]2[C@H]3[C@H](C)C(=O)CC[C@]3(C)CC[C@@H]12
inhibition [6]: Dose-dependent effect
IC50 [1]: 110 µM
inhibition [7]: Active
inhibition [8]: Active
inhibition [9]: Active
selectivity ratio [10]: 10
inhibition [11]: Dose-dependent effect
inhibition [12]: Active
inhibition [13]: Active
inhibition [14]: Active
inhibition [2]: Dose-dependent effect
IC50 [3]: 6.2 µM
inhibition [15]: Active
inhibition [16]: Active
inhibition [4]: Dose-dependent effect
IC50 [5]: 4.3 µM

C[C@@H]1C(=O)O[C@H]2[C@H]1CC[C@@]1(C)C[C@@H](Br)C(=O)[C@@H](C)[C@H]21
inhibition [6]: Dose-dependent effect
IC50 [1]: > 320 µM
inhibition [8]: inactive
inhibition [9]: Active
Activity [22]: Non-toxic
inhibition [23]: Active
inhibition [11]: Dose-dependent effect
inhibition [24]: Active
inhibition [12]: Active
Activity [25]: Non-toxic
inhibition [13]: Active
inhibition [2]: Dose-dependent effect
IC50 [3]: 10 µM
inhibition [15]: Active
Activity [21]: Toxic
inhibition [16]: Active
inhibition [4]: Dose-dependent effect
IC50 [5]: 4.6 µM

C=C1C(=O)O[C@@H]2[C@H]3[C@H](C)C(=O)[C@H](Br)C[C@]3(C)CC[C@@H]12
inhibition [6]: Dose-dependent effect
IC50 [1]: 88 µM
inhibition [7]: Active
inhibition [8]: Active
inhibition [9]: Active
selectivity ratio [10]: 10
inhibition [11]: Dose-dependent effect
inhibition [12]: Active
inhibition [13]: Active
inhibition [14]: Active
inhibition [2]: Dose-dependent effect
IC50 [3]: 3.4 µM
inhibition [15]: Active
inhibition [16]: Active
inhibition [4]: Dose-dependent effect
IC50 [5]: 2.8 µM

C[C@@H]1C(=O)O[C@H]2[C@H]1CC[C@@]1(C)CCC(=O)[C@@H](C)[C@H]21
IC50 [1]: > 320 µM
inhibition [2]: inactive
IC50 [3]: > 320 µM
inhibition [4]: inactive
IC50 [5]: > 320 µM
